The source made the active and inactive calls. No cut-off for these calls is given here.
Assays:
[1] = system: Rattus norvegicus; experiment: Neuroprotective activity in 6-OHDA-lesioned Wistar rat model of parkinson disease assessed as increase in L-DOPA induced contralateral rotations at 100 mg/kg, po pretreated for 30 mins followed by benserazide addition and subsequent L-DOPA stimulation for 30 mins measured up to 2 hrs; assay type: functional, organism-based
In short: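 Male Wistar rats (295–305 g) anesthetized with ketamine/xylazine and given desipramine 10 mg/kg i.p. 30 min before 6-OHDA lesioning. At two weeks, rats were screened with apomorphine 0.05 mg/kg i.p. and kept only if they made ≥100 rotations in 1 h. Compound (30 or 100 mg/kg p.o., in 1% Tween 80/0.5% MC) was given 30 min before benserazide. L-DOPA 4 mg/kg i.p. followed 30 min later. Contralateral rotations counted over 2 h; one-way ANOVA with Dunnett's test.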

[2] = AUC (0 to t) in Wistar rat brain at 10 mg/kg administered through oral gavage by LC/MS/MS analysis; assay type: ADME, organism-based
In short: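 Male Wistar rats (230 ± 15 g), fasted overnight, given an oral suspension (1% Tween 80, 0.5% NaCMC; 1 mg/mL, 10 mL/kg). Blood and brain were collected discretely at 0.5, 2, 4 and 8 h. Brain was washed in PBS pH 7.4, weighed and homogenized, then acetonitrile-precipitated with internal standard. LC/MS/MS against standards in blank brain homogenate; n=4.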

[3] = AUC (0 to t) in Wistar rat plasma at 10 mg/kg administered through oral gavage by LC/MS/MS analysis; assay type: ADME, organism-based
[4] = Ratio of AUC (0 to t) in Wistar rat brain to AUC (0 to t) in Wistar rat plasma at 10 mg/kg administered through oral gavage by LC/MS/MS analysis; assay type: ADME, organism-based; settings: brain and plasma, read-out: Ratio AUC
In short: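 Male Wistar rats (230 ± 15 g), fasted overnight, water ad libitum; single oral dose of 10 mg/kg as suspension in 1% Tween 80/0.5% NaCMC, n=4. Blood and brain collected by discrete sampling at 0.5, 2, 4 and 8 h post dose. Brain washed in PBS and homogenised, plasma and homogenate precipitated with acetonitrile plus internal standard, LC/MS/MS; AUC0-t from non-compartmental analysis.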

[5] = Metabolic stability in rat hepatocytes at 1 uM after 3 to 30 mins by LC-MS/MS analysis; assay type: ADME, cell-based, Hepatocyte
[6] = target: Voltage-gated inwardly rectifying potassium channel KCNH2 (Homo sapiens, UniProt Q12809); experiment: Inhibition of [3H]-astemizole binding to human ERG at 10 uM after 2 hrs by liquid scintillation counting method relative to control; settings: 2 h, 10 µM
Chain of Voltage-gated inwardly rectifying potassium channel KCNH2 (Q12809 whole entry): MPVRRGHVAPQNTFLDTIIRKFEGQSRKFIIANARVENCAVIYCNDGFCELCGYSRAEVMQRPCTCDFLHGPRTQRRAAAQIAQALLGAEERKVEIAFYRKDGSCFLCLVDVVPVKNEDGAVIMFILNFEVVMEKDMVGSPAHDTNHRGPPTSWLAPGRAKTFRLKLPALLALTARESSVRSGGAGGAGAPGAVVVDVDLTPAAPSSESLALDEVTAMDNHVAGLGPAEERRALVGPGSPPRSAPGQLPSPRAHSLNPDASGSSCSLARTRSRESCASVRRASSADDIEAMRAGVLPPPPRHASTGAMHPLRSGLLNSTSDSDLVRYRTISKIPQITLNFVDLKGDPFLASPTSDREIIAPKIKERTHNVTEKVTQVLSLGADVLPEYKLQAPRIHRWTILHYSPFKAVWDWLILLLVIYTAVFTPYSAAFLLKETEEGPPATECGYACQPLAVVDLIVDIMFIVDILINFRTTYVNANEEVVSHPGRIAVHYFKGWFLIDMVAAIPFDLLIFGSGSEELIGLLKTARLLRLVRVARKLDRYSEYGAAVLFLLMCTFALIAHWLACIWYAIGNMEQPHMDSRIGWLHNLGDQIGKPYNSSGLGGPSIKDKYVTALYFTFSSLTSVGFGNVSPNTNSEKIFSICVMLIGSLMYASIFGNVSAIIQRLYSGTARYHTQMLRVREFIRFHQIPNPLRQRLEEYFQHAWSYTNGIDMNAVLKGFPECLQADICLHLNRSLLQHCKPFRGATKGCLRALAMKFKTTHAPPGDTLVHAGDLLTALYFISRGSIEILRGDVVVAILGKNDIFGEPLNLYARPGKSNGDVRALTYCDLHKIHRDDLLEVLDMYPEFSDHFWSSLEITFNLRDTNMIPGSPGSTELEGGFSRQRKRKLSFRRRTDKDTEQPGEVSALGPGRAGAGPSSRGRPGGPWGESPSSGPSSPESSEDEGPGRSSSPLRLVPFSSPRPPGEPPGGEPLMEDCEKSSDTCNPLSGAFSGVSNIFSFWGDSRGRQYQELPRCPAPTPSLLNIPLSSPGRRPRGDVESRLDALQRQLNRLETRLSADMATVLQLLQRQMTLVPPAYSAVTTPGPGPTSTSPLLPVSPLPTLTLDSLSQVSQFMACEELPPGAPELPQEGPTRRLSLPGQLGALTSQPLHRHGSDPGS

[7] = target: T1, Adenosine receptor A1 (Homo sapiens, UniProt P30542); experiment: Antagonist activity at human adenosine A1 receptor expressed in HEK293 cell membranes assessed as decrease in CPA/forskolin-induced cAMP level pretreated for 15 mins followed by agonist addition for 15 mins and subsequent forskolin stimulation measured after 30 mins; assay type: functional, cell-based
T1 sequence (P30542 whole entry): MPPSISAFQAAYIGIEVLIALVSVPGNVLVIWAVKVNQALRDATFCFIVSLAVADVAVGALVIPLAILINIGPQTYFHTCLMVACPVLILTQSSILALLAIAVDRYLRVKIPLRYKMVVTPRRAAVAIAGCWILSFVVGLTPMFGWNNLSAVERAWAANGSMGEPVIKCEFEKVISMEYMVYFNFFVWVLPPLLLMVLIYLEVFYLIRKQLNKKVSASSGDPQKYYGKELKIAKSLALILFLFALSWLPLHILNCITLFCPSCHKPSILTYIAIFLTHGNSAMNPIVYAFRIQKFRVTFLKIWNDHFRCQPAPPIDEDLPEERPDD
In short: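 HTRF cAMP assay in overnight-seeded HEK cells expressing human A1, A2A or A2B, pretreated with ADA 1 U/ml for 90 min at 37 °C. Cells were given compound at increasing concentrations for 15 min, then agonist at room temperature in incomplete DMEM with ADA: CPA 1 nM, 15 min (A1); CGS-21680 10 nM, 30 min (A2A); NECA 70 nM, 15 min (A2B). Rolipram 20 μM for A1 and A2A; forskolin 30 min for A1 only. 12 concentrations, triplicates; IC50/Ki by curve fitting.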

Compound: CCN(CC)C1CCC(C)(C(=O)Nc2nc3c(OC)ccc(N4CCOCC4)c3s2)CC1 (configuration not stated)
- Activity [1]: Active
- AUC(0-t) [2]: 1.1 µM·h
- AUC(0-t) [3]: 4.7 µM·h
- Kp [4]: 0.25

Compound: COc1cnc(N2CCOCC2)c2sc(NC(=O)C(C)(C)Oc3ccc(F)cc3)nc12
- Stability [5]: Stable

Compound: COc1ccc(N2CCOCC2)c2sc(NC(=O)C3(C)CCC(C)(O)CC3)nc12 (configuration not stated)
- inhibition (INH) [6]: Not Active

Compound: COc1ccc(N2CCOCC2)c2sc(NC(=O)C(C)(C)Oc3ccc(F)cc3)nc12
- Ki [7]: 2 µM
